Laboratory results from ChEMBL document CHEMBL3616436, “Synthesis, cytotoxicity and antimicrobial activity of thiourea derivatives incorporating 3-(trifluoromethyl)phenyl moiety” (Eur J Med Chem, 2015).
Values after ≈ are worked out from the molar mass of the structure shown.

Key:
Staphylococcus aureus [1] = experiment: Ratio of ciprofloxacin MIC to compound MIC for hospital methicillin-resistant Staphylococcus aureus 53/05 after 18 hrs by twofold serial microdilution method; type: functional
How it was run: (§1)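 Ratio of MICs for ciprofloxacin and test agent, each from twofold serial broth microdilution in Mueller-Hinton broth following CLSI guidelines. DMSO stock was diluted in sterile water to 0.125–512 µg/mL, with a final inoculum of 10^5 CFU/mL.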

[2] = test system: Staphylococcus epidermidis; experiment: Antimicrobial activity against hospital methicillin-resistant Staphylococcus epidermidis 151/04 after 18 hrs by twofold serial microdilution method; type: functional; conditions: 151/04, 18 h
How it was run: (§2)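 Twofold serial microdilution in Mueller-Hinton broth. Compound stock was made in DMSO and diluted in sterile water. Tested range was 0.125–512 µg/mL. Final inoculum was 10^5 CFU/mL. Plates were incubated 18 h at 35 °C. MIC is the lowest concentration preventing visible growth.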

Poliovirus 1 = experiment: Antiviral activity against Poliovirus type 1 ATCC VR-1562 infected in African green monkey Vero 76 cells assessed as reduction of virus-plaque formation after 2 days by crystal violet staining; type: functional, organism-based; conditions: Enterovirus C, ATCC VR-1562, Vero, 48 h
Bacillus cereus = experiment: Antimicrobial activity against Bacillus cereus ATCC 11778 at 400 ug after 18 hrs by disc-diffusion method; type: functional; conditions: ATCC 11778, 18 h, read-out: IZ
How it was run: (§3)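 Disc diffusion on Mueller-Hinton II agar per CLSI; 9 mm paper discs loaded with 400 µg compound from DMSO solution, dried, placed on agar; growth inhibition zone diameter read after 18 h at 35°C.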

[3] = test system: Mycobacterium tuberculosis; experiment: Antimycobacterial activity against drug-sensitive Mycobacterium tuberculosis Spec. 192; type: functional
How it was run: (§4)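 Classical test-tube successive-dilution method in Youmans' modification of Proskauer and Beck liquid medium with 10% bovine serum. Inoculum came from 14-day cultures. DMSO stock was 10 mg/mL, diluted geometrically in medium. Tubes were incubated at 37 °C. Concentrations tested were 3.1, 6.2, 12.5, 25, 50 and 100 µg/ml. MIC is the minimum concentration inhibiting growth relative to compound-free tubes.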

[4] = test system: Mycobacterium tuberculosis; experiment: Antimycobacterial activity against Mycobacterium tuberculosis H37Rv ATCC 25618; type: functional; how it was run: as §4
Staphylococcus aureus [5] = experiment: Ratio of ciprofloxacin MIC to compound MIC for hospital methicillin-resistant Staphylococcus aureus 79/05 after 18 hrs by twofold serial microdilution method; type: functional; how it was run: as §1
[6] = test system: Staphylococcus epidermidis; experiment: Antimicrobial activity against hospital methicillin-resistant Staphylococcus epidermidis 24/04 after 18 hrs by twofold serial microdilution method; type: functional; conditions: 24/04, 18 h; how it was run: as §2
Staphylococcus aureus [7] = experiment: Antimicrobial activity against hospital methicillin-resistant Staphylococcus aureus 81/05 after 18 hrs by twofold serial microdilution method; type: functional; conditions: 81/05, 18 h; how it was run: as §2
Staphylococcus aureus [8] = experiment: Antimicrobial activity against hospital methicillin-resistant Staphylococcus aureus 53/05 after 18 hrs by twofold serial microdilution method; type: functional; conditions: 53/05, 18 h; how it was run: as §2
[9] = test system: Staphylococcus epidermidis; experiment: Antimicrobial activity against hospital methicillin-resistant Staphylococcus epidermidis 62/04 after 18 hrs by twofold serial microdilution method; type: functional; conditions: 62/04, 18 h; how it was run: as §2
Micrococcus luteus [10] = experiment: Antimicrobial activity against Micrococcus luteus ATCC 10240 at 400 ug after 18 hrs by disc-diffusion method; type: functional; conditions: ATCC 10240, 18 h, read-out: IZ; how it was run: as §3
Staphylococcus aureus [11] = experiment: Antimicrobial activity against hospital methicillin-resistant Staphylococcus aureus 573/11 after 18 hrs by twofold serial microdilution method; type: functional; conditions: 573/11, 18 h; how it was run: as §2
[12] = test system: Staphylococcus epidermidis; experiment: Antimicrobial activity against hospital methicillin-resistant Staphylococcus epidermidis 63/04 after 18 hrs by twofold serial microdilution method; type: functional; conditions: 63/04, 18 h; how it was run: as §2
[13] = test system: Staphylococcus epidermidis; experiment: Antimicrobial activity against Staphylococcus epidermidis ATCC 35984 after 18 hrs by twofold serial microdilution method; type: functional; conditions: ATCC 35984, 18 h
Staphylococcus aureus [14] = experiment: Antimicrobial activity against hospital methicillin-resistant Staphylococcus aureus 79/05 after 18 hrs by twofold serial microdilution method; type: functional; conditions: 79/05, 18 h; how it was run: as §2
Staphylococcus aureus [15] = experiment: Ratio of ciprofloxacin MIC to compound MIC for hospital methicillin-resistant Staphylococcus aureus 573/11 after 18 hrs by twofold serial microdilution method; type: functional; how it was run: as §1
[16] = test system: Staphylococcus epidermidis; experiment: Antimicrobial activity against hospital methicillin-resistant Staphylococcus epidermidis 76/04 after 18 hrs by twofold serial microdilution method; type: functional; conditions: 76/04, 18 h; how it was run: as §2
[17] = test system: Staphylococcus epidermidis; experiment: Antimicrobial activity against Staphylococcus epidermidis ATCC 12228 at 400 ug after 18 hrs by disc-diffusion method; type: functional; conditions: ATCC 12228, 18 h, read-out: IZ; how it was run: as §3
[18] = test system: Staphylococcus epidermidis; experiment: Ratio of ciprofloxacin MIC to compound MIC for hospital methicillin-resistant Staphylococcus epidermidis 31/04 after 18 hrs by twofold serial microdilution method; type: functional; how it was run: as §1
Staphylococcus aureus [19] = experiment: Antimicrobial activity against Staphylococcus aureus ATCC 25923 at 400 ug after 18 hrs by disc-diffusion method; type: functional; conditions: ATCC 25923, 18 h, read-out: IZ; how it was run: as §3
[20] = test system: Staphylococcus epidermidis; experiment: Antimicrobial activity against Staphylococcus epidermidis ATCC 35984 at 400 ug after 18 hrs by disc-diffusion method; type: functional; conditions: ATCC 35984, 18 h, read-out: IZ; how it was run: as §3
Staphylococcus aureus [21] = experiment: Antimicrobial activity against Staphylococcus aureus ATCC 29213 at 400 ug after 18 hrs by disc-diffusion method; type: functional; conditions: ATCC 29213, 18 h, read-out: IZ; how it was run: as §3
[22] = Cytotoxicity against BHK cells assessed as cell viability after 48 to 96 hrs by MTT assay; type: cell-based, Mesocricetus auratus; conditions: hamster
Staphylococcus aureus [23] = experiment: Antimicrobial activity against hospital methicillin-resistant Staphylococcus aureus 54/05 after 18 hrs by twofold serial microdilution method; type: functional; conditions: 54/05, 18 h; how it was run: as §2
[24] = test system: Staphylococcus epidermidis; experiment: Antimicrobial activity against Staphylococcus epidermidis ATCC 12228 after 18 hrs by twofold serial microdilution method; type: functional; conditions: ATCC 12228, 18 h
Enterococcus hirae = experiment: Antimicrobial activity against Enterococcus hirae ATCC 10541 at 400 ug after 18 hrs by disc-diffusion method; type: functional; conditions: ATCC 10541, 18 h, read-out: IZ; how it was run: as §3
Human alphaherpesvirus 1 = experiment: Antiviral activity against Human herpesvirus 1 KOS ATCC VR-1493 infected in African green monkey Vero 76 cells assessed as reduction of virus-plaque formation after 3 days by crystal violet staining; type: functional, organism-based; conditions: Human alphaherpesvirus 1, KOS ATCC VR1493, Vero, 72 h
How it was run: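 Plaque reduction: Vero-76 at 2x10^5 cells/well grown to confluent monolayers, infected 2 h at 50–100 PFU/well; after removing unadsorbed virus, overlay of D-MEM, 1% inactivated FBS, 0.75% methylcellulose with or without serial compound dilutions; 3 days at 37°C, fixed and stained with crystal violet in 50% ethanol, plaques counted; EC50 by linear regression.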

Micrococcus luteus [25] = experiment: Antimicrobial activity against Micrococcus luteus ATCC 9341 at 400 ug after 18 hrs by disc-diffusion method; type: functional; conditions: ATCC 9341, 18 h, read-out: IZ; how it was run: as §3
[26] = test system: Human immunodeficiency virus 1; experiment: Antiviral activity against HIV1 3B infected in human MT4 cells assessed as protection against virus-induced cytopathogenicity by MTT assay; type: functional, organism-based; conditions: Human immunodeficiency virus 1, 3B
[27] = Cytotoxicity against African green monkey Vero 76 cells assessed as cell viability after 48 to 96 hrs by crystal violet staining; type: cell-based; conditions: chlorocebus sabaeus
[28] = test system: Staphylococcus epidermidis; experiment: Antimicrobial activity against hospital methicillin-resistant Staphylococcus epidermidis 16/04 after 18 hrs by twofold serial microdilution method; type: functional; conditions: 16/04, 18 h; how it was run: as §2
Staphylococcus aureus [29] = experiment: Antimicrobial activity against hospital methicillin-resistant Staphylococcus aureus 80/05 after 18 hrs by twofold serial microdilution method; type: functional; conditions: 80/05, 18 h; how it was run: as §2

| Structure (SMILES) | MIC [2] [µg/mL] | zone of inhibition at 400 µg/disc (Bacillus cereus) [mm] | MIC [6] [µg/mL] | MIC (Staphylococcus aureus [7]) [µg/mL] | MIC (Staphylococcus aureus [8]) [µg/mL] | MIC [9] [µg/mL] | zone of inhibition at 400 µg/disc (Micrococcus luteus [10]) [mm] | MIC (Staphylococcus aureus [11]) [µg/mL] | MIC [12] [µg/mL] | MIC [13] [µg/mL] | MIC (Staphylococcus aureus [14]) [µg/mL] | MIC [16] [µg/mL] | zone of inhibition at 400 µg/disc [17] [mm] | zone of inhibition at 400 µg/disc (Staphylococcus aureus [19]) [mm] | zone of inhibition at 400 µg/disc [20] [mm] | zone of inhibition at 400 µg/disc (Staphylococcus aureus [21]) [mm] | MIC [24] [µg/mL] | zone of inhibition at 400 µg/disc (Enterococcus hirae) [mm] | zone of inhibition at 400 µg/disc (Micrococcus luteus [25]) [mm] | MIC [28] [µg/mL] | further results |
| --- | --- | --- | --- | --- | --- | --- | --- | --- | --- | --- | --- | --- | --- | --- | --- | --- | --- | --- | --- | --- | --- |
| FC(F)(F)c1cccc(NC(=S)NCCc2ccccc2)c1 | 16 (≈ 49.3 µM) | 16 | 16 (≈ 49.3 µM) | 16 (≈ 49.3 µM) | 8 (≈ 24.7 µM) | 8 (≈ 24.7 µM) | 15 | 16 (≈ 49.3 µM) | 8 (≈ 24.7 µM) | 8 (≈ 24.7 µM) | 16 (≈ 49.3 µM) | 8 (≈ 24.7 µM) | 14 | 15 | 17 | 15 | 16 (≈ 49.3 µM) | 17 | 18 | 8 (≈ 24.7 µM) | Ratio (Staphylococcus aureus [1]): 128; EC50 (Poliovirus 1): > 46 µM; MIC [3]: 100 µg/mL (≈ 308 µM); MIC [4]: 50 µg/mL (≈ 154 µM); Ratio (Staphylococcus aureus [5]): 128; Ratio (Staphylococcus aureus [15]): 128; Ratio [18]: 128; CC50 [22]: 29 µM; MIC (Staphylococcus aureus [23]): 8 µg/mL (≈ 24.7 µM); EC50 (Human alphaherpesvirus 1): > 46 µM; EC50 [26]: > 8.8 µM; CC50 [27]: 46 µM; MIC (Staphylococcus aureus [29]): 8 µg/mL (≈ 24.7 µM) |
| Fc1ccc(NC(=S)Nc2cccc(C(F)(F)F)c2)cc1Cl | 2 (≈ 5.73 µM) | 25 | 1 (≈ 2.87 µM) | 0.25 (≈ 0.717 µM) | 1 (≈ 2.87 µM) | 0.5 (≈ 1.43 µM) | 30 | 0.5 (≈ 1.43 µM) | 0.5 (≈ 1.43 µM) | 2 (≈ 5.73 µM) | 1 (≈ 2.87 µM) | 0.25 (≈ 0.717 µM) | 30 | 27 | 27 | 30 | 2 (≈ 5.73 µM) | 34 | 32 | 1 (≈ 2.87 µM) | Ratio (Staphylococcus aureus [1]): 128; EC50 (Poliovirus 1): > 20 µM; MIC [3]: 50 µg/mL (≈ 143 µM); MIC [4]: 50 µg/mL (≈ 143 µM); Ratio (Staphylococcus aureus [5]): 128; Ratio (Staphylococcus aureus [15]): 128; Ratio [18]: 128; CC50 [22]: 10 µM; MIC (Staphylococcus aureus [23]): 1 µg/mL (≈ 2.87 µM); EC50 (Human alphaherpesvirus 1): > 20 µM; EC50 [26]: > 8 µM; CC50 [27]: 20 µM; MIC (Staphylococcus aureus [29]): 0.25 µg/mL (≈ 0.717 µM) |
| FC(F)(F)c1cccc(NC(S)=Nc2ccc(Cl)c(Cl)c2)c1 | 1 (≈ 2.74 µM) | 13 | 1 (≈ 2.74 µM) | 1 (≈ 2.74 µM) | 2 (≈ 5.48 µM) | 1 (≈ 2.74 µM) | 16 | 1 (≈ 2.74 µM) | 2 (≈ 5.48 µM) | 1 (≈ 2.74 µM) | 2 (≈ 5.48 µM) | 1 (≈ 2.74 µM) | 13 | 14 | 13 | 15 | 2 (≈ 5.48 µM) | 15 | 15 | 2 (≈ 5.48 µM) | Ratio (Staphylococcus aureus [1]): 128; EC50 (Poliovirus 1): > 16 µM; MIC [3]: 100 µg/mL (≈ 274 µM); MIC [4]: 50 µg/mL (≈ 137 µM); Ratio (Staphylococcus aureus [5]): 128; Ratio (Staphylococcus aureus [15]): 128; Ratio [18]: 128; MIC (Staphylococcus aureus [23]): 2 µg/mL (≈ 5.48 µM); EC50 (Human alphaherpesvirus 1): > 16 µM; EC50 [26]: > 9 µM; MIC (Staphylococcus aureus [29]): 2 µg/mL (≈ 5.48 µM) |
| O=C(O)c1cn(C2CC2)c2cc(N3CCNCC3)c(F)cc2c1=O [CIPROFLOXACIN] | 4 (≈ 12.1 µM) | 30 | 64 (≈ 193 µM) | 8 (≈ 24.1 µM) | 64 (≈ 193 µM) | 0.125 (≈ 0.377 µM) | 22 | 64 (≈ 193 µM) | 4 (≈ 12.1 µM) | 0.25 (≈ 0.754 µM) | 64 (≈ 193 µM) | 0.125 (≈ 0.377 µM) | 30 | 26 | 32 | 22 | 0.25 (≈ 0.754 µM) | 18 | 24 | 32 (≈ 96.6 µM) | – |
